From ChEMBL document CHEMBL1926683, “Synthesis and anticancer activity of 4β-alkylamidochalcone and 4β-cinnamido linked podophyllotoxins as apoptotic inducing agents” (Eur J Med Chem, 2012) come the findings set out here.

Assay type in all cases: functional, cell-based
One test concerns HT-29. As to the kind of experiment: Anticancer activity against human HT-29 cells after 48 hrs by MTT assay. The following applies: HT-29, 48 h. The gist of the method:
(§1)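 MTT assay. Cells seeded at 1 × 10⁴/well in DMEM with 10% FBS and held 24 h at 37 °C in CO₂. Compounds were diluted in culture medium and added alongside vehicle controls, then incubated 48 h. MTT (5 mg/ml stock) was added for 4 h. Supernatant was removed, formazan dissolved in DMSO, and absorbance read at 540 nm.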
(Tetrazolium assays rely on reduction of a dye to a coloured formazan, in cell work by metabolically active cells.)

For the next test, the system named is ACHN. The test can be described thus: Anticancer activity against human ACHN cells after 48 hrs by MTT assay. The gist of the method:
as §1

The next test relates to MCF7. The test can be described thus: Anticancer activity against human MCF7 cells after 48 hrs by MTT assay. The following applies: MCF7, 48 h. The gist of the method: as §1
The next test has as its system A-375. The test can be described thus: Anticancer activity against human A375 cells after 48 hrs by MTT assay. Conditions: A-375, 48 h. The gist of the method:
as §1

A further test deals with A549. As to the kind of experiment: Anticancer activity against human A549 cells after 48 hrs by MTT assay. The following applies: A549, 48 h. The gist of the method:
as §1

Turning to `COc1cccc(C(=O)/C=C/c2ccc(OCC(=O)N[C@@H]3c4cc5c(cc4[C@@H](c4cc(OC)c(OC)c(OC)c4)[C@H]4C(=O)OC[C@@H]43)OCO5)c(OC)c2)c1`, the IC50 in the test on HT-29 came to 8.1 µM; in the test on ACHN, 13.8 µM; with MCF7, 21.8 µM; in the test with A-375, 13.8 µM; with A549 it was 9.1 µM.

For the molecule `COc1cc([C@@H]2c3cc4c(cc3[C@@H](NC(=O)/C=C/c3ccc(Cl)c(Cl)c3)[C@H]3COC(=O)[C@H]23)OCO4)cc(OC)c1OC`, the IC50 with HT-29 is 21 µM; with ACHN, 17.7 µM; with MCF7 it was 20.1 µM; with A-375, 13.2 µM; with A549, 8.4 µM.

As to `COc1cccc(C(=O)/C=C/c2ccc(OCCCCCC(=O)N[C@@H]3c4cc5c(cc4[C@@H](c4cc(OC)c(OC)c(OC)c4)[C@H]4C(=O)OC[C@@H]43)OCO5)c(OC)c2)c1`, the IC50 is 11.9 µM in the test with HT-29; 13.7 µM in the test with ACHN; 17.5 µM in the test with MCF7; 20.1 µM in the test on A-375; 14.4 µM in the test with A549.

As to `O=C(O)/C=C/c1ccccc1` [CINNAMIC ACID], the IC50 was found to be 114 µM in the test with HT-29; 91 µM with ACHN; 108 µM in the test on MCF7; 64 µM with A-375; 87 µM in the test on A549.

Consider `COc1cc(/C=C/C(=O)N[C@@H]2c3cc4c(cc3[C@@H](c3cc(OC)c(OC)c(OC)c3)[C@H]3C(=O)OC[C@@H]32)OCO4)cc(OC)c1OC`, for which the IC50 stood at 8.34 µM in the test with HT-29; 13.1 µM with ACHN; 17.7 µM in the test with MCF7; 14 µM in the test on A-375; 7.9 µM with A549.

On to `COc1cc([C@@H]2c3cc4c(cc3[C@H](O)[C@H]3COC(=O)[C@H]23)OCO4)cc(OC)c1OC` [PODOFILOX], for which the IC50 came out at 0.78 µM in the test with HT-29; 2.12 µM with ACHN; 1.18 µM in the test on MCF7; 2.62 µM in the test with A-375; 3.75 µM with A549.

For the molecule `COc1ccc(C(=O)/C=C/c2ccc(OCC(=O)N[C@@H]3c4cc5c(cc4[C@@H](c4cc(OC)c(OC)c(OC)c4)[C@H]4C(=O)OC[C@@H]43)OCO5)c(OC)c2)cc1`, the IC50 in the test on HT-29 turned out to be 16.9 µM; in the test on ACHN, 16.1 µM; with MCF7, 16.2 µM; in the test on A-375 it was 9.3 µM; in the test with A549, 8.3 µM.

As for `COc1cc(/C=C/C(=O)c2cccc([N+](=O)[O-])c2)ccc1OCC(=O)N[C@@H]1c2cc3c(cc2[C@@H](c2cc(OC)c(OC)c(OC)c2)[C@H]2C(=O)OC[C@@H]21)OCO3`, the IC50 was 8.41 µM in the test with HT-29; 13.2 µM in the test on ACHN; 6.7 µM in the test on MCF7; 5.3 µM with A-375; 9 µM in the test on A549.

`COc1cc([C@@H]2c3cc4c(cc3[C@@H](NC(=O)/C=C/c3ccc(Br)cc3)[C@H]3COC(=O)[C@H]23)OCO4)cc(OC)c1OC`: the IC50 with HT-29 stood at 19.2 µM; in the test on ACHN, 14.3 µM; with MCF7, 11.2 µM; in the test with A-375, 17.8 µM; in the test with A549, 9.5 µM.

As for `COc1cc(/C=C/C(=O)c2c(C)nc3ccccc3c2C)ccc1OCCCCCC(=O)N[C@@H]1c2cc3c(cc2[C@@H](c2cc(OC)c(OC)c(OC)c2)[C@H]2C(=O)OC[C@@H]21)OCO3`, the IC50 in the test on HT-29 is 11.8 µM; with ACHN it was 10.7 µM; in the test with MCF7, 8.6 µM; in the test on A-375, 10.3 µM; in the test with A549 it was 10.6 µM.

On to `COc1cc([C@@H]2c3cc4c(cc3[C@@H](NC(=O)/C=C/c3ccc(F)cc3)[C@H]3COC(=O)[C@H]23)OCO4)cc(OC)c1OC`, for which the half-inhibitory concentration (IC50) in the test with HT-29 turned out to be 7.1 µM; in the test with ACHN it was 18.6 µM; in the test with MCF7, 14.6 µM; with A-375, 9.5 µM; with A549, 6.8 µM.

As to `COc1cc(C(=O)/C=C/c2cccc(OCC(=O)N[C@@H]3c4cc5c(cc4[C@@H](c4cc(OC)c(OC)c(OC)c4)[C@H]4C(=O)OC[C@@H]43)OCO5)c2)cc(OC)c1OC`, the IC50 worked out at 15.6 µM with HT-29; 9.1 µM with ACHN; 24.4 µM in the test on MCF7; 18.2 µM with A-375; 16.8 µM in the test on A549.

Turning to `COc1cccc2c1C(=O)c1c(O)c3c(c(O)c1C2=O)C[C@@](O)(C(=O)CO)C[C@@H]3O[C@H]1C[C@H](N)[C@H](O)[C@H](C)O1` [DOXORUBICIN], the IC50 stood at 1.06 µM with HT-29; 0.79 µM in the test on ACHN; 2.02 µM in the test with MCF7; 5.51 µM in the test on A-375; 2.18 µM in the test with A549.

`COc1ccc(/C=C/C(=O)c2cc(OC)c(OC)c(OC)c2)cc1OCC(=O)N[C@@H]1c2cc3c(cc2[C@@H](c2cc(OC)c(OC)c(OC)c2)[C@H]2C(=O)OC[C@@H]21)OCO3`: the IC50 with HT-29 came to 5.98 µM; in the test on ACHN, 11.1 µM; with MCF7, 15.4 µM; in the test with A-375, 11.5 µM; in the test with A549 it was 11.7 µM.

With `COc1cc(/C=C/C(=O)c2cc(OC)c(OC)c(OC)c2)ccc1OCCCCCC(=O)N[C@@H]1c2cc3c(cc2[C@@H](c2cc(OC)c(OC)c(OC)c2)[C@H]2C(=O)OC[C@@H]21)OCO3`, the IC50 in the test with HT-29 worked out at 12.1 µM; in the test with ACHN it was 19.5 µM; with MCF7, 10.2 µM; with A-375, 9.8 µM; in the test on A549, 13.6 µM.

Turning to `COc1cc(C(=O)/C=C/c2cccc(OCCCCCC(=O)N[C@@H]3c4cc5c(cc4[C@@H](c4cc(OC)c(OC)c(OC)c4)[C@H]4C(=O)OC[C@@H]43)OCO5)c2)cc(OC)c1OC`, the IC50 in the test on HT-29 was determined as 21.1 µM; in the test on ACHN it was 20.8 µM; with MCF7, 8.3 µM; with A-375, 11.5 µM; with A549 it was 14.7 µM.

For `COc1cc(/C=C/C(=O)c2ccc(F)cc2)ccc1OCC(=O)N[C@@H]1c2cc3c(cc2[C@@H](c2cc(OC)c(OC)c(OC)c2)[C@H]2C(=O)OC[C@@H]21)OCO3`, the IC50 in the test on HT-29 stood at 21.6 µM; with ACHN, 26.7 µM; in the test with MCF7, 19.1 µM; in the test on A-375, 12.2 µM; with A549, 26.4 µM.

Regarding `COc1cc(/C=C/C(=O)c2ccc(F)cc2)ccc1OCCCCCC(=O)N[C@@H]1c2cc3c(cc2[C@@H](c2cc(OC)c(OC)c(OC)c2)[C@H]2C(=O)OC[C@@H]21)OCO3`, the IC50 with HT-29 worked out at 11.7 µM; with ACHN, 9.3 µM; with MCF7, 15.8 µM; in the test on A-375, 11.4 µM; with A549 it was 5.9 µM.

Take `COc1ccc(C(=O)/C=C/c2ccc(OCCCCCC(=O)N[C@@H]3c4cc5c(cc4[C@@H](c4cc(OC)c(OC)c(OC)c4)[C@H]4C(=O)OC[C@@H]43)OCO5)c(OC)c2)cc1`: the IC50 with HT-29 was 16 µM; in the test with ACHN it was 10 µM; in the test with MCF7 it was 12 µM; in the test on A-375, 13 µM; in the test on A549 it was 19 µM.

Turning to `COc1cc(C(=O)/C=C/c2ccc(OCCCCCC(=O)N[C@@H]3c4cc5c(cc4[C@@H](c4cc(OC)c(OC)c(OC)c4)[C@H]4C(=O)OC[C@@H]43)OCO5)cc2)cc(OC)c1OC`, the IC50 worked out at 15.3 µM in the test on HT-29; 16.5 µM with ACHN; 24.8 µM in the test on MCF7; 18.4 µM with A-375; 21.5 µM in the test on A549.

A word on the IC50: it is the point on the concentration scale where inhibition reaches its midpoint. The low end stands for greater potency in that assay, the high end for weaker potency in that assay.
